Measurements taken from ChEMBL document CHEMBL1921744, “Lipophosphonoxins: new modular molecular structures with significant antibacterial properties” (J Med Chem, 2011).
pIC50: −log10 of the molar value. ≈ marks a conversion by molar mass, not a printed value. Calls of active or inactive are those of the source. The rule behind the calls is not given here.

Assays:
Escherichia coli [1] = assay: Antibacterial activity against permeabilized Escherichia coli DH5[alpha] assessed as cell killing at 10 uM; format: functional
Summary of the method: (§1)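 Competent (permeabilized) E. coli DH5α cells were mixed with 5 ng pUC18 (ampR) and serially diluted compound or buffer only. Steps: 30 min on ice, heat shock at 42 °C for 90 s, 5 min on ice, then LB without antibiotic for 1 h at 37 °C with shaking. Plated on LB agarose with ampicillin 100 μg/mL overnight at 37 °C. Colonies counted against the no-compound control.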

Staphylococcus aureus [2] = assay: Antibacterial activity against methicillin-resistant Staphylococcus aureus 4591 after 24 to 48 hrs by microdilution method; format: functional
Summary of the method: (§2)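 Broth microdilution MIC on clinical isolates from Teaching Hospital Olomouc, stored at −80 °C. Compounds were serially diluted in brain heart infusion broth over 200–1.56 μg/mL (sometimes extended to 0.78 μg/mL), with an inoculum of 10⁵⁻⁶ CFU/ml per well. Plates were incubated at 37 °C and read at 24/48 h. MIC was taken as the lowest concentration inhibiting growth.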

[3] = system: Staphylococcus haemolyticus; assay: Antibacterial activity against fluoroquinolone-resistant Staphylococcus haemolyticus 16568 after 24 to 48 hrs by microdilution method; format: functional; summary of the method: as §2
Enterococcus faecium [4] = assay: Antibacterial activity against vancomycin-resistant Enterococcus faecium VanA419/ana after 24 to 48 hrs by microdilution method; format: functional; summary of the method: as §2
[5] = system: Staphylococcus epidermidis; assay: Antibacterial activity against methicillin-resistant Staphylococcus epidermidis 8700/B after 24 to 48 hrs by microdilution method; format: functional; summary of the method: as §2
[6] = Cytotoxicity against human Erythroid progenitor cells assessed as cell viability after 48 hrs by CellTiter-blue assay; format: cell-based
Summary of the method: (§3)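 Normal human erythroid progenitor cells, expanded from umbilical cord blood, plated at 25000 cells/well immediately before compound addition (added as a 5× predilution in culture medium). Viability by CellTiter-Blue fluorescence 48 h after addition, normalized to untreated cells set as 100%.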

[7] = Cytotoxicity against human Erythroid progenitor cells assessed as maximum safe concentration after 48 hrs by CellTiter-blue assay; format: cell-based; conditions: read-out: Activity; summary of the method: as §3
[8] = Induction of apoptosis in human Erythroid progenitor cells assessed as caspase 3/7 activation after 4 hrs by Caspase-Glo 3/7 assay
Summary of the method: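 Cord-blood-derived human erythroid progenitor cells plated at 25000 cells/well and exposed to compound prediluted in medium. Caspase 3/7 activation read by Caspase-Glo 3/7 luminescence 4 h after addition, normalized to untreated control cells set as 100%.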

Escherichia coli [9] = assay: Antibacterial activity against Escherichia coli after 24 to 48 hrs by microdilution method; format: functional
Summary of the method: (§4)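 Incubation 24/48 h at 37 °C. MIC read as the lowest concentration inhibiting growth. MBC determined by transferring 10 μL from wells onto blood agar, taken as the lowest concentration with no visible growth.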

Pseudomonas aeruginosa = assay: Antibacterial activity against Pseudomonas aeruginosa after 24 to 48 hrs by microdilution method; format: functional; summary of the method: as §4
Enterococcus faecalis [10] = assay: Antibacterial activity against Enterococcus faecalis CCM 4224 after 24 to 48 hrs by microdilution method; format: functional; summary of the method: as §4
Staphylococcus aureus [11] = assay: Antibacterial activity against Staphylococcus aureus CCM 4223 after 24 to 48 hrs by microdilution method; format: functional; summary of the method: as §4
Bacillus subtilis [12] = assay: Antibacterial activity against Bacillus subtilis after 24 to 48 hrs by microdilution method; format: functional; summary of the method: as §4
Streptococcus agalactiae = assay: Antibacterial activity against Streptococcus agalactiae after 24 to 48 hrs by microdilution method; format: functional; summary of the method: as §4
Escherichia coli [13] = assay: Antibacterial activity against permeabilized Escherichia coli DH5[alpha] assessed as cell killing at 25 uM; format: functional; summary of the method: as §1
Escherichia coli [14] = assay: Antibacterial activity against permeabilized Escherichia coli DH5[alpha] assessed as log reduction of colony forming unit at 10 uM; format: functional, organism-based; summary of the method: as §1
Bacillus subtilis [15] = conditions: at 0.2 mM
Escherichia coli [16] = assay: Antibacterial activity against permeabilized Escherichia coli DH5[alpha] assessed as log reduction of colony forming unit at 1 mM; format: functional, organism-based; summary of the method: as §1
Staphylococcus aureus [17] = assay: Antibacterial activity against Staphylococcus aureus infected in mouse; format: functional
Staphylococcus aureus [18] = assay: Antibacterial activity against methicillin-sensitive Staphylococcus aureus ATCC 29213; format: functional; summary of the method: as §4
Staphylococcus aureus [19] = assay: Antibacterial activity against methicillin-resistant Staphylococcus aureus SR3637; format: functional
Enterococcus faecalis [20] = assay: Antibacterial activity against Enterococcus faecalis ATCC 29212; format: functional
Enterococcus faecalis [21] = assay: Antibacterial activity against vancomycin-resistant Enterococcus faecalis SR7914; format: functional
Enterococcus faecium [22] = assay: Antibacterial activity against Enterococcus faecium ATCC 19434; format: functional; summary of the method: as §4
Enterococcus faecium [23] = assay: Antibacterial activity against vancomycin-resistant Enterococcus faecium SR7917; format: functional
[24] = system: Mycobacterium tuberculosis; assay: Antimycobacterial activity against drug-susceptible Mycobacterium tuberculosis; format: functional
[25] = molecular target: T1, Phospho-N-acetylmuramoyl-pentapeptide-transferase (Mycobacterium tuberculosis, UniProt P9WMW7); assay: Inhibition of Mycobacterium tuberculosis MraY translocase
T1 sequence (P9WMW7 whole entry): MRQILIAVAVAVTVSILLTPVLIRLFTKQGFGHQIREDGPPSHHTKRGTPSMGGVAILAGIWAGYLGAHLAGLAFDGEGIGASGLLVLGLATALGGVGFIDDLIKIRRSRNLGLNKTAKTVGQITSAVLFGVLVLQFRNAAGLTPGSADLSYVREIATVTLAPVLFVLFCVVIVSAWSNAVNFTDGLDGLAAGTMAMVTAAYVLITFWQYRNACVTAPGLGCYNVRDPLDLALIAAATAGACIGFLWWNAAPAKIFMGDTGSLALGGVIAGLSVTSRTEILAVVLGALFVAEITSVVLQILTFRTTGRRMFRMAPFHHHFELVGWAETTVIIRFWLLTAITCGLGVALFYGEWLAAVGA

Bacillus subtilis [26] = assay: Inhibition of Bacillus subtilis RNA polymerase using [alpha-32P]-UTP at 1 mM pretreated for 5 mins measured after 15 mins by electrophoresis analysis
Summary of the method: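 Reconstituted B. subtilis RNAP σA holoenzyme (6 nM) with supercoiled pLK7 template carrying the rrnB P1 promoter (4 ng/μL). Nucleotides: ATP/CTP/GTP 200 μM, UTP 10 μM plus 2 μM [α-³²P]-UTP. Compound at 1 mM; 5 min preincubation at 30 °C, started with RNAP, stopped after 15 min with formamide/EDTA.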

CCCCCCCCCCCCCCCCOP(=O)(CCN1C[C@@H](O)[C@H](O)C1)OC[C@H]1O[C@@H](n2ccc(=O)[nH]c2=O)[C@H](O)[C@@H]1O (mixture of isomers)
Activity (Escherichia coli [1]): 90%
MIC (Staphylococcus aureus [2]): 12.5 µg/mL
MIC [3]: 12.5 µg/mL
MIC (Enterococcus faecium [4]): 3.13 µg/mL
MIC [5]: 3.13 µg/mL
IC50 [6]: 56 µg/mL
MNTC at 48 h [7]: 31.2 µg/mL
Activity [8]: Non-toxic
MIC (Escherichia coli [9]): > 200 µg/mL
MIC (Pseudomonas aeruginosa): > 200 µg/mL
MIC (Enterococcus faecalis [10]): 6.25 µg/mL
MIC (Staphylococcus aureus [11]): 6.25 µg/mL
MIC (Bacillus subtilis [12]): 3.13 µg/mL
MIC (Streptococcus agalactiae): 1.56 µg/mL

CCCCCCCCCCCCCCCCCCCCOP(=O)(CCN1C[C@@H](O)[C@H](O)C1)OC[C@H]1O[C@@H](n2ccc(=O)[nH]c2=O)[C@H](O)[C@@H]1O (some centres not stated)
IC50 [6]: 31 µg/mL (≈ 43.2 µM)
MNTC at 48 h [7]: 15.6 µg/mL
Activity [8]: Non-toxic
MIC (Escherichia coli [9]): > 200 µg/mL
MIC (Pseudomonas aeruginosa): > 200 µg/mL
Activity (Escherichia coli [13]): 90%
Activity (Escherichia coli [14]): Active
MIC (Enterococcus faecalis [10]): 100 µg/mL (≈ 139 µM)
MIC (Streptococcus agalactiae): 6.25 µg/mL (≈ 8.71 µM)

CCCCCCCCCCCCCCCCCCOP(=O)(CCN1C[C@@H](O)[C@H](O)C1)OC[C@H]1O[C@@H](n2ccc(=O)[nH]c2=O)[C@H](O)[C@@H]1O (some centres not stated)
MIC (Staphylococcus aureus [2]): 200 µg/mL (≈ 290 µM)
MIC (Enterococcus faecium [4]): 6.25 µg/mL (≈ 9.06 µM)
MIC [5]: 6.25 µg/mL (≈ 9.06 µM)
IC50 [6]: 36 µg/mL (≈ 52.2 µM)
MNTC at 48 h [7]: 15.6 µg/mL
Activity [8]: Non-toxic
MIC (Escherichia coli [9]): > 200 µg/mL
MIC (Pseudomonas aeruginosa): > 200 µg/mL
MIC (Enterococcus faecalis [10]): 6.25 µg/mL (≈ 9.06 µM)
MIC (Staphylococcus aureus [11]): 12.5 µg/mL (≈ 18.1 µM)
MIC (Bacillus subtilis [12]): 6.25 µg/mL (≈ 9.06 µM)
MIC (Streptococcus agalactiae): 3.13 µg/mL (≈ 4.54 µM)

Cetyltrimethylammonium bromide
inhibition (Bacillus subtilis [15]): Active

O=c1ccn([C@@H]2O[C@H](COP(=O)(O)CCN3C[C@@H](O)[C@H](O)C3)[C@@H](O)[C@H]2O)c(=O)[nH]1
Activity (Escherichia coli [16]): inactive

CC(C)C[C@H](NC(=O)[C@@H](NC(=O)N[C@H](C(=O)O)C(C)C)[C@@H]1CCNC(=N)N1)C(=O)NCCCN[C@H](C(=O)O)[C@H](O[C@@H]1O[C@H](CN)[C@@H](O)[C@H]1O)[C@H]1O[C@@H](n2ccc(=O)[nH]c2=O)[C@H](O)[C@@H]1O [MURAMYCIN D2]
ED50 (Staphylococcus aureus [17]): 1.1 mg/kg
MIC (Staphylococcus aureus [18]): > 64 µg/mL
MIC (Staphylococcus aureus [19]): > 64 µg/mL
MIC (Enterococcus faecalis [20]): > 64 µg/mL
MIC (Enterococcus faecalis [21]): > 64 µg/mL
MIC (Enterococcus faecium [22]): > 64 µg/mL
MIC (Enterococcus faecium [23]): > 64 µg/mL

CO[C@@H]1[C@@H](OC)[C@H](C)O[C@@H](OC(=O)C[C@@H](C)CC(=O)O[C@@H](CCCCCCCCCCCC(C)C)CC(=O)O[C@H]2CN(C)[C@@H]([C@H](O[C@@H]3O[C@H](CN)[C@@H](O)[C@H]3O)[C@H]3O[C@@H](n4ccc(=O)[nH]c4=O)[C@H](O)[C@@H]3O)C(=O)N(C)[C@@H]2C(=O)O)[C@@H]1OC [CAPRAZAMYCIN B]
MIC [24]: 3.13 µg/mL (≈ 2.7 µM)

CC(C)CCCCCCCC(CC(=O)O[C@H]1CN(C)[C@@H]([C@H](O[C@@H]2O[C@H](CN)[C@@H](O)[C@H]2OS(=O)(=O)O)[C@H]2O[C@@H](n3ccc(=O)[nH]c3=O)[C@H](O)[C@@H]2O)C(=O)N(C)[C@@H]1C(=O)O)OC(=O)CC(C)CC(=O)O (some centres not stated) [LIPOSIDOMYCIN B]
pIC50 [25]: 7.31

CCCCCCCCCCCCCCOP(=O)(CCN1C[C@@H](O)[C@H](O)C1)OC[C@H]1O[C@@H](n2ccc(=O)[nH]c2=O)[C@H](O)[C@@H]1O (some centres not stated)
MIC (Staphylococcus aureus [2]): 25 µg/mL (≈ 39.4 µM)
MIC [3]: 12.5 µg/mL (≈ 19.7 µM)
MIC (Enterococcus faecium [4]): 12.5 µg/mL (≈ 19.7 µM)
MIC [5]: 12.5 µg/mL (≈ 19.7 µM)
IC50 [6]: 58 µg/mL (≈ 91.5 µM)
MNTC at 48 h [7]: 31.2 µg/mL
Activity [8]: Non-toxic
MIC (Escherichia coli [9]): > 200 µg/mL
MIC (Pseudomonas aeruginosa): > 200 µg/mL
MIC (Enterococcus faecalis [10]): 12.5 µg/mL (≈ 19.7 µM)
MIC (Staphylococcus aureus [11]): 12.5 µg/mL (≈ 19.7 µM)
MIC (Bacillus subtilis [12]): 6.25 µg/mL (≈ 9.86 µM)
MIC (Streptococcus agalactiae): 6.25 µg/mL (≈ 9.86 µM)

CCCCCCCCCCCCCCCCOCCCOP(=O)(CCN1C[C@@H](O)[C@H](O)C1)OC[C@H]1O[C@@H](n2ccc(=O)[nH]c2=O)[C@H](O)[C@@H]1O (some centres not stated)
Activity (Escherichia coli [1]): 90%
MIC (Enterococcus faecium [4]): 6.25 µg/mL (≈ 8.68 µM)
MIC [5]: 3.13 µg/mL (≈ 4.35 µM)
IC50 [6]: 91 µg/mL (≈ 126 µM)
MNTC at 48 h [7]: 62.5 µg/mL
Activity [8]: Non-toxic
inhibition (Bacillus subtilis [26]): inactive
MIC (Escherichia coli [9]): > 200 µg/mL
MIC (Pseudomonas aeruginosa): > 200 µg/mL
Activity (Escherichia coli [14]): Active
MIC (Enterococcus faecalis [10]): 12.5 µg/mL (≈ 17.4 µM)
MIC (Bacillus subtilis [12]): 6.25 µg/mL (≈ 8.68 µM)
MIC (Streptococcus agalactiae): 3.13 µg/mL (≈ 4.35 µM)
